≈ marks a conversion by molar mass, not a printed value.
Tests used:
[1] = Lipophilicity, log D of the compound at pH 7.4; format: physicochemical; conditions: buffer
[2] = Oral bioavailability in rat; format: ADME, organism-based; conditions: in vivo
[3] = tested on: Canis familiaris; experiment: Volume of distribution at steady state in dog at 1 mg/kg, po and iv; format: ADME, organism-based, Canis lupus familiaris; design: dose 1 mg/kg, route oral; conditions: in vivo
[4] = Cmax in dog at 1 mg/kg, po and iv; format: ADME, organism-based, Canis lupus familiaris; design: dose 1 mg/kg, route oral; conditions: in vivo
[5] = Oral bioavailability in dog at 1 mg/kg; format: ADME, organism-based, Canis lupus familiaris; conditions: in vivo
[6] = Aqueous solubility in phosphate buffer at pH 7.4 after 24 hrs; format: physicochemical
Method in brief: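 Solubility measured on crystalline material in aqueous phosphate buffer, pH 7.4, after 24 h at 25 °C.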

[7] = Apparent permeability across apical to basolateral side in MDCK cells at 10 uM; format: ADME, cell-based, Canis lupus familiaris; conditions: dog
Method in brief: (§1)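 Test compound at […] incubated on cultured MDCK cell monolayers. Apparent permeability measured in both directions, apical to basolateral and basolateral to apical.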

[8] = Apparent permeability across basolateral to apical side in MDCK cells at 10 uM; format: ADME, cell-based, Canis lupus familiaris; conditions: dog; method in brief: as §1

SMILES | logD [1] | bioavailability [2] [%] | further results
CCCSc1nc(N2CCOCC2)ncc1C(=O)N[C@H]1C2CC3CC1C[C@](O)(C3)C2 | 2.8 | 83 | Vdss [3]: 0.7 L/kg; Cmax [4]: 40 nM; bioavailability [5]: 10%
CCCSc1nc(N2CCOCC2)ccc1C(=O)N[C@H]1C2CC3CC1C[C@](O)(C3)C2 | 2.9 | 64 | Vdss [3]: 0.5 L/kg; bioavailability [5]: 0%
CCCSc1nc(C)ccc1C(=O)N[C@H]1C2CC3CC1C[C@](O)(C3)C2 | 2.8 | 63 | Vdss [3]: 0.4 L/kg; Cmax [4]: 150 nM; bioavailability [5]: 5%
Cc1ncc(C(=O)N[C@H]2C3CC4CC2C[C@](O)(C4)C3)c(CC(C)C)n1 | 1.4 | 100 | 
CCCCc1nc(C)ncc1C(=O)N[C@H]1C2CC3CC1C[C@](O)(C3)C2 | 1.6 | 98 | 
Cc1nc(N2CCOCC2)ncc1C(=O)N[C@H]1C2CC3CC1C[C@](O)(C3)C2 | 1.2 |  | 
O=C(N[C@H]1C2CC3CC1C[C@](O)(C3)C2)c1cnc(N2CCOCC2)nc1C1CC1 | 2.1 | 100 | Vdss [3]: 0.9 L/kg; Cmax [4]: 360 nM; bioavailability [5]: 100%; solubility at 24 h [6]: 240 µM (≈ 95.6 µg/mL); Papp A→B at 10 µM [7]: 19 ×10⁻⁶ cm/s; Papp B→A at 10 µM [8]: 30 ×10⁻⁶ cm/s
Cc1ncc(C(=O)N[C@H]2C3CC4CC2C[C@](O)(C4)C3)c(CC2CCCC2)n1 | 2.1 | 50 | 
CC(C)(C)c1nc(N2CCOCC2)ncc1C(=O)N[C@H]1C2CC3CC1C[C@](O)(C3)C2 | 2.6 | 100 | 
Cc1ncc(C(=O)N[C@H]2C3CC4CC2C[C@](O)(C4)C3)c(-c2ccccc2)n1 | 1.1 |  | 
CCCSc1nc(N(C)C)ncc1C(=O)N[C@H]1C2CC3CC1C[C@](O)(C3)C2 | 3.4 |  | 
Cc1ncc(C(=O)N[C@H]2C3CC4CC2C[C@](O)(C4)C3)c(C2CC2)n1 | 1.2 |  | 
CCCSc1nc(NC)ccc1C(=O)N[C@H]1C2CC3CC1C[C@](O)(C3)C2 | 3.3 | 30 | 
O=C(N[C@H]1C2CC3CC1C[C@](O)(C3)C2)c1ccc(N2CCOCC2)nc1C1CC1 | 2 | 100 | Vdss [3]: 0.6 L/kg; Cmax [4]: 40 nM; bioavailability [5]: 25%
Cc1ncc(C(=O)N[C@H]2C3CC4CC2C[C@](O)(C4)C3)c(C2CCCC2)n1 | 2 | 77 | Vdss [3]: 0.9 L/kg; Cmax [4]: 170 nM; bioavailability [5]: 58%
CCCSc1nc(NC)ncc1C(=O)N[C@H]1C2CC3CC1C[C@](O)(C3)C2 | 2.9 |  | 
CCCSc1nc(C)ncc1C(=O)N[C@H]1C2CC3CC1C[C@](O)(C3)C2 | 2.5 | 74 | Vdss [3]: 0.3 L/kg; Cmax [4]: 490 nM; bioavailability [5]: 110%
Cc1ncc(C(=O)N[C@H]2C3CC4CC2C[C@](O)(C4)C3)c(C(C)(C)C)n1 | 1.9 | 84 | 
O=C(N[C@H]1C2CC3CC1C[C@](O)(C3)C2)c1cnc(N2CCOCC2)nc1C1CCCCC1 | 3.2 | 31 | 
CCCSc1nc(N(C)C)ccc1C(=O)N[C@H]1C2CC3CC1C[C@](O)(C3)C2 | 3.8 | 24 | 
CCCSc1ncncc1C(=O)N[C@H]1C2CC3CC1C[C@](O)(C3)C2 | 2 | 0 | 
Cc1ccc(C(=O)N[C@H]2C3CC4CC2C[C@](O)(C4)C3)c(C2CC2)n1 | 1.6 | 75 | Vdss [3]: 0.3 L/kg; Cmax [4]: 260 nM; bioavailability [5]: 37%
CCCOc1nc(N2CCOCC2)ccc1C(=O)N[C@H]1C2CC3CC1C[C@](O)(C3)C2 | 3.8 | 31 | 
CCCOc1nc(N2CCOCC2)ncc1C(=O)N[C@H]1C2CC3CC1C[C@](O)(C3)C2 | 3 | 36 | 
O=C(N[C@H]1C2CC3CC1C[C@](O)(C3)C2)c1cnc(N2CCOCC2)nc1C1CCCC1 | 3 | 67 | 
CC1(c2nc(N3CCOCC3)ncc2C(=O)N[C@H]2C3CC4CC2C[C@](O)(C4)C3)CC1 | 1.8 |  | 
O=C(N[C@H]1C2CC3CC1C[C@](O)(C3)C2)c1cnc(N2CCOCC2)nc1C1CCC1 | 2.4 | 45 | 
Cc1ncc(C(=O)N[C@H]2C3CC4CC2C[C@](O)(C4)C3)c(CC2CC2)n1 | 1.2 |  | 

Reference: ChEMBL document CHEMBL2157961, “Optimisation of pharmacokinetic properties in a neutral series of 11β-HSD1 inhibitors” (Bioorg Med Chem Lett, 2012)
